Values after ≈ are worked out from the molar mass of the structure shown.
Legend:
[1] = tested on: Pseudomonas aeruginosa; assay: Antibacterial activity against Pseudomonas aeruginosa isolate 1052 by microdilution method; format: functional
Method in brief: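 CLSI broth microdilution in cation-adjusted Mueller-Hinton broth (20–25 mg/liter Ca, 10–12.5 mg/liter Mg). Standard inoculum 10⁵ CFU/ml, incubated in ambient air. Clinical hospital isolates.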

[2] = tested on: Pseudomonas aeruginosa; assay: Antibacterial activity against Pseudomonas aeruginosa isolate 896 by microdilution method; format: functional
[3] = tested on: Pseudomonas aeruginosa; assay: Antibacterial activity against Pseudomonas aeruginosa isolate 968 by microdilution method; format: functional
[4] = fT>MIC in human infected with Pseudomonas aeruginosa isolate 993 at 500 mg administered as 1 hr infusion; format: functional
[5] = fT>MIC in human infected with Pseudomonas aeruginosa isolate 1005 at 500 mg administered as 1 hr infusion; format: functional
[6] = fT>MIC in human infected with Pseudomonas aeruginosa isolate 906 at 500 mg administered as 1 hr infusion; format: functional
[7] = fT>MIC in human infected with Pseudomonas aeruginosa isolate 1036 at 500 mg administered as 1 hr infusion; format: functional
[8] = fT>MIC in human infected with Pseudomonas aeruginosa isolate 931 at 500 mg administered as 1 hr infusion; format: functional
[9] = fT>MIC in human infected with Pseudomonas aeruginosa isolate 936 at 500 mg administered as 1 hr infusion; format: functional
[10] = fT>MIC in human infected with Pseudomonas aeruginosa isolate 988 at 500 mg administered as 1 hr infusion; format: functional
[11] = fT>MIC in human infected with Pseudomonas aeruginosa isolate 993 at 500 mg administered as 4 hr infusion; format: functional
[12] = fT>MIC in human infected with Pseudomonas aeruginosa isolate 1029 at 500 mg administered as 4 hr infusion; format: functional
[13] = fT>MIC in human infected with Pseudomonas aeruginosa isolate 1062 at 500 mg administered as 4 hr infusion; format: functional
[14] = fT>MIC in human infected with Pseudomonas aeruginosa isolate 1005 at 500 mg administered as 4 hr infusion; format: functional
[15] = fT>MIC in human infected with Pseudomonas aeruginosa isolate 1052 at 500 mg administered as 4 hr infusion; format: functional
[16] = fT>MIC in human infected with Pseudomonas aeruginosa isolate 979 at 500 mg administered as 4 hr infusion; format: functional
[17] = fT>MIC in human infected with Pseudomonas aeruginosa isolate 1036 at 500 mg administered as 4 hr infusion; format: functional
[18] = fT>MIC in human infected with Pseudomonas aeruginosa isolate 968 at 500 mg administered as 4 hr infusion; format: functional
[19] = fT>MIC in neutropenic mouse infected with Pseudomonas aeruginosa isolate 993 at 500 mg administered as 1 hr infusion; format: functional
Method in brief: (§1)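 Free-drug time above MIC simulated from one-compartment mouse serum PK (25.2% protein binding). The mice were cyclophosphamide-neutropenic and uranyl nitrate-renally impaired. Regimen was subcutaneous 10, 15, 2.5, 1.25, 0.5, 0.25 mg/kg at 0, 0.5, 2.5, 4, 5.5, 7 h, repeated every 8 h over 24 h.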

[20] = fT>MIC in neutropenic mouse infected with Pseudomonas aeruginosa isolate 1029 at 500 mg administered as 1 hr infusion; format: functional
[21] = fT>MIC in neutropenic mouse infected with Pseudomonas aeruginosa isolate 1055 at 500 mg administered as 1 hr infusion; format: functional; method in brief: as §1
[22] = fT>MIC in neutropenic mouse infected with Pseudomonas aeruginosa isolate 1052 at 500 mg administered as 1 hr infusion; format: functional; method in brief: as §1
[23] = fT>MIC in neutropenic mouse infected with Pseudomonas aeruginosa isolate 1058 at 500 mg administered as 1 hr infusion; format: functional; method in brief: as §1
[24] = fT>MIC in neutropenic mouse infected with Pseudomonas aeruginosa isolate 931 at 500 mg administered as 1 hr infusion; format: functional; method in brief: as §1
[25] = fT>MIC in neutropenic mouse infected with Pseudomonas aeruginosa isolate 993 at 500 mg administered as 4 hr infusion; format: functional
Method in brief: (§2)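 Mouse fT>MIC was modelled with first-order one-compartment serum PK and 25.2% binding. Mice were neutropenic (cyclophosphamide) with uranyl nitrate renal impairment. Subcutaneous doses were 5.5, 2.25, 4.5, 4.5, 4.5, 4.5, 0.75, 0.375 mg/kg at 0, 0.5, 1.5, 2.5, 3.5, 4.5, 6, 7.5 h per 8-h interval over 24 h.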

[26] = fT>MIC in neutropenic mouse infected with Pseudomonas aeruginosa isolate 1029 at 500 mg administered as 4 hr infusion; format: functional
[27] = fT>MIC in neutropenic mouse infected with Pseudomonas aeruginosa isolate 1005 at 500 mg administered as 4 hr infusion; format: functional
[28] = fT>MIC in neutropenic mouse infected with Pseudomonas aeruginosa isolate 1052 at 500 mg administered as 4 hr infusion; format: functional; method in brief: as §2
[29] = fT>MIC in neutropenic mouse infected with Pseudomonas aeruginosa isolate 906 at 500 mg administered as 4 hr infusion; format: functional; method in brief: as §2
[30] = fT>MIC in neutropenic mouse infected with Pseudomonas aeruginosa isolate 1036 at 500 mg administered as 4 hr infusion; format: functional; method in brief: as §2
[31] = fT>MIC in neutropenic mouse infected with Pseudomonas aeruginosa isolate 1058 at 500 mg administered as 4 hr infusion; format: functional; method in brief: as §2
[32] = fT>MIC in neutropenic mouse infected with Pseudomonas aeruginosa isolate 944 at 500 mg administered as 4 hr infusion; format: functional; method in brief: as §2
[33] = fT>MIC in neutropenic mouse infected with Pseudomonas aeruginosa isolate 1050 at 500 mg administered as 4 hr infusion; format: functional; method in brief: as §2
[34] = fT>MIC in neutropenic mouse infected with Pseudomonas aeruginosa isolate 896 at 500 mg administered as 4 hr infusion; format: functional; method in brief: as §2
[35] = Tmax in Pseudomonas aeruginosa ATCC 27853 infected neutropenic ICR mouse at 50 mg/kg, sc administered as single dose 2 hrs postinfection by HPLC; format: ADME, organism-based; set-up: dose 50 mg/kg, route subcutaneous; conditions: in vivo
Method in brief: (§3)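 Neutropenic mice (cyclophosphamide ip 150 and 100 mg/kg, 4 and 1 days before inoculation) with uranyl nitrate 5 mg/kg ip 3 days before, for renal impairment. Thigh infection with ATCC 27853 at 10⁶ CFU/ml, 0.1 ml per thigh. Single sc doses 2 h later. Intracardiac blood from 6–12 mice per time point, eight time points over 4 h. Serum assayed by HPLC (linear 0.5–40 μg/ml). One-compartment first-order fit.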

[36] = Elimination rate constant in Pseudomonas aeruginosa ATCC 27853 infected neutropenic ICR mouse at 10 mg/kg, sc administered as single dose 2 hrs postinfection; format: ADME, organism-based; set-up: dose 10 mg/kg, route subcutaneous; conditions: in vivo; method in brief: as §3
[37] = Half-life in Pseudomonas aeruginosa ATCC 27853 infected neutropenic ICR mouse at 150 mg/kg, sc administered as single dose 2 hrs postinfection; format: ADME, organism-based; set-up: dose 150 mg/kg, route subcutaneous; conditions: in vivo; method in brief: as §3
[38] = Clearance in Pseudomonas aeruginosa ATCC 27853 infected neutropenic ICR mouse at 10 mg/kg, sc administered as single dose 2 hrs postinfection; format: ADME, organism-based; set-up: dose 10 mg/kg, route subcutaneous; conditions: in vivo; method in brief: as §3
[39] = AUC in healthy human at 500 mg administered as 1 hr infusion; format: ADME, organism-based; conditions: plasma, iv
[40] = AUC in healthy human at 500 mg administered as 4 hr infusion; format: ADME, organism-based; conditions: plasma, iv

**Q.** For `C[C@@H](O)[C@H]1C(=O)N2C(C(=O)O)=C(S[C@@H]3CN[C@H](CNS(N)(=O)=O)C3)[C@H](C)[C@H]12` [DORIPENEM], which MIC [1] is on record?
**A.** 1 µg/mL (≈ 2.38 µM)

**Q.** What about the MIC [2] of the same compound?
**A.** 8 µg/mL (≈ 19 µM)

**Q.** And the MIC [3]?
**A.** 16 µg/mL (≈ 38 µM)

**Q.** What about the “fT>MIC” value [4] of the same compound?
**A.** 100%

**Q.** What about the “fT>MIC” value [5] of the same compound?
**A.** 55%

**Q.** And the “fT>MIC” value [6]?
**A.** 40%

**Q.** And the “fT>MIC” value [7]?
**A.** 40%

**Q.** What about the “fT>MIC” value [8] of the same compound?
**A.** 27.5%

**Q.** What about the “fT>MIC” value [9] of the same compound?
**A.** 17.5%

**Q.** And the “fT>MIC” value [10]?
**A.** 17.5%

**Q.** And the “fT>MIC” value [11]?
**A.** 100%

**Q.** And the “fT>MIC” value [12]?
**A.** 100%

**Q.** And the fT>MIC [13]?
**A.** 95%

**Q.** And the fT>MIC [14]?
**A.** 80%

**Q.** And the fT>MIC [15]?
**A.** 80%

**Q.** And the fT>MIC [16]?
**A.** 65%

**Q.** And the fT>MIC [17]?
**A.** 65%

**Q.** What about the fT>MIC [18] of the same compound?
**A.** 0%

**Q.** And the “fT>MIC” value [19]?
**A.** 100%

**Q.** And the “fT>MIC” value [20]?
**A.** 100%

**Q.** What about the fT>MIC [21] of the same compound?
**A.** 75%

**Q.** And the fT>MIC [22]?
**A.** 55%

**Q.** And the fT>MIC [23]?
**A.** 42.5%

**Q.** And the fT>MIC [24]?
**A.** 30%

**Q.** What about the “fT>MIC” value [25] of the same compound?
**A.** 100%

**Q.** What about the “fT>MIC” value [26] of the same compound?
**A.** 100%

**Q.** What about the “fT>MIC” value [27] of the same compound?
**A.** 82.5%

**Q.** What about the “fT>MIC” value [28] of the same compound?
**A.** 82.5%

**Q.** What about the “fT>MIC” value [29] of the same compound?
**A.** 70%

**Q.** What about the “fT>MIC” value [30] of the same compound?
**A.** 70%

**Q.** And the “fT>MIC” value [31]?
**A.** 70%

**Q.** And the “fT>MIC” value [32]?
**A.** 52.5%

**Q.** And the “fT>MIC” value [33]?
**A.** 52.5%

**Q.** And the “fT>MIC” value [34]?
**A.** 0%

**Q.** What about the Tmax [35] of the same compound?
**A.** 22.8 min

**Q.** And the k el at 2 h [36]?
**A.** 0.000467 s⁻¹

**Q.** And the half-life [37]?
**A.** 26.4 min

**Q.** And the CL/F [38]?
**A.** 11.2 mL/min/kg

**Q.** And the AUC at 1 h [39]?
**A.** 32600 ng·h/mL

**Q.** And the AUC at 4 h [40]?
**A.** 32400 ng·h/mL
